Experimental data gathered from unrelated publications.
Each line is one published result; the experiments were not run side by side. ≈ marks a conversion by molar mass, not a printed value.
Organism: Klebsiella pneumoniae

NC[C@H]1O[C@H](O[C@H]2[C@H](O)[C@@H](O[C@H]3O[C@H](CO)[C@@H](O)[C@H](N)[C@H]3O)[C@H](N)C[C@@H]2N)[C@H](N)C[C@@H]1O — MIC (microbial growth, broth dilution; ATCC700603): 1.3 µM
Cc1ccc(S(=O)(=O)Oc2cc(C(C)C)ccc2C)cc1 — IC50 (microbial growth, broth dilution; ATCC700603): 279 µg/mL (≈ 918 µM)
Cc1c(CN(C)C(=O)/C=C/c2cnc3c(c2)CC(CCN)C(=O)N3)oc2ccccc12.Cl (centres unmarked) — MIC (microbial growth, broth dilution; BAA2470): 4 µg/mL
CC(=O)NC[C@H]1CN(c2ccc(N3CCOCC3)c(F)c2)C(=O)O1 — MIC (microbial growth, broth dilution; ATCC700603): 1280 µM
O=C(O)c1cn(C2CC2)c2cc(N3CCNCC3)c(F)cc2c1=O — inhibition zone (microbial growth, disc diffusion; 100 µg/mL, 24 h): 17 mm
Cc1ccc(C(C)C)cc1OS(=O)(=O)c1ccc([N+](=O)[O-])cc1 — IC50 (microbial growth, broth dilution; ATCC700603): 463 µg/mL (≈ 1380 µM)
COc1cc(Cc2cnc(N)nc2N)cc(OC)c1OC — MIC (microbial growth, broth dilution; ATCC700603): 20 µM
N#CC(=Cc1ccccc1O)C1=NC(=O)C(=Cc2cn(-c3ccccc3)nc2-c2ccccc2)S1 — MBC (microbial killing, broth dilution): 0.5 µg/mL
CN[C@H](CC(C)C)C(=O)N[C@H]1C(=O)N[C@@H](CC(N)=O)C(=O)N[C@H]2C(=O)N[C@H]3C(=O)N[C@H](C(=O)N[C@H](C(=O)O)c4cc(O)cc(O)c4-c4cc3ccc4O)[C@H](O)c3ccc(c(Cl)c3)Oc3cc2cc(c3O[C@@H]2O[C@H](CO)[C@@H](O)[C@H](O)[C@H]2O[C@H]2C[C@](C)(N)[C@H](O)[C@H](C)O2)Oc2ccc(cc2Cl)[C@H]1O — MBC (microbial killing, broth dilution; ATCC43816): > 128 µM
Cc1c(NC(=O)CC2=NC(=O)CS2)c(=O)n(-c2ccccc2)n1C — inhibition zone (microbial growth, well diffusion; 100000 µg/mL): 25 mm
CCCCS(=O)(=O)Oc1cccc2cccnc12 — IC50 (microbial growth, broth dilution; ATCC700603): 171 µg/mL (≈ 645 µM)
O=C(O)c1cn(C2CC2)c2cc(N3CCNCC3)c(F)cc2c1=O — MBC (microbial killing, broth dilution): 0.5 µg/mL
Cc1ccc(C(C)C)cc1OS(=O)(=O)c1cccs1 — IC50 (microbial growth, broth dilution; ATCC700603): 163 µg/mL (≈ 551 µM)
CCOC(=O)c1c(N)csc1-c1cn(-c2ccccc2)nc1-c1ccc(C)cc1 — inhibition zone (microbial growth, well diffusion; 100000 µg/mL): 27 mm
Cc1ccc(C(C)C)cc1O — IC50 (microbial growth, broth dilution; ATCC700603): 61.9 µg/mL (≈ 412 µM)
CCn1cc(C(=O)O)c(=O)c2ccc(C)nc21 — MIC (microbial growth, broth dilution; ATCC700603): 80 µM
N#CC(=Cc1ccc([N+](=O)[O-])cc1)C1=NC(=O)C(=Cc2cn(-c3ccccc3)nc2-c2ccccc2)S1 — inhibition zone (microbial growth, well diffusion; 100000 µg/mL): 22 mm
